According to ChEMBL document CHEMBL3576840, “Helical Antimicrobial Sulfono-γ-AApeptides” (J Med Chem, 2015):
In brackets after ≈: the same amount, converted by molar mass. Residues, ends and D or L forms follow the SMILES beside them.

Columns and labels:
Staphylococcus aureus = assay: Antimicrobial activity against methicillin-resistant Staphylococcus aureus ATCC 33592 after 16 hrs; assay type: functional; conditions: ATCC 33592, 16 h
[1] = system: Staphylococcus epidermidis; assay: Antimicrobial activity against methicillin-resistant Staphylococcus epidermidis RP62A after 16 hrs; assay type: functional
Enterococcus faecalis = assay: Antimicrobial activity against Enterococcus faecalis ATCC 700802 after 16 hrs; assay type: functional; conditions: ATCC 700802, 16 h
Outline: (§1)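 Broth microdilution: overnight cultures were reinoculated at 1:100, grown to mid-log phase, and diluted to 1 × 10^6 CFU/mL. Cells were mixed 1:1 with serial dilutions […] and incubated 16 h at 37 °C, then read at 600 nm. MIC is the lowest concentration with no growth. Repeated multiple times, in duplicate.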

Pseudomonas aeruginosa = assay: Antimicrobial activity against Pseudomonas aeruginosa ATCC 27853 after 16 hrs; assay type: functional; conditions: ATCC 27853, 16 h; outline: as §1
Escherichia = assay: Antimicrobial activity against Escherichia ATCC 25922 after 16 hrs; assay type: functional; conditions: ATCC 25922, 16 h; outline: as §1
[2] = Induction of hemolysis in human RBCs incubated for 1 hr; assay type: cell-based, Erythrocyte; conditions: red blood cells
Outline: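 Fresh K2EDTA human RBCs were washed in PBS until the supernatant was clear and diluted to a 5% v/v suspension. This was mixed with equal volumes of compound dilutions for 1 h at 37 °C, centrifuged, and supernatant absorbance read at 360 nm. Hemolysis was normalized between PBS (0%) and 2% Triton X-100 (100%) controls. At least three repeats, in duplicate.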

SMILES | MIC (Staphylococcus aureus) | MIC [1] | MIC (Enterococcus faecalis) | MIC (Pseudomonas aeruginosa) | MIC (Escherichia) | HC50 at 1 h [2]
NCCCC[C@H](N)CN(CC(=O)N[C@@H](Cc1ccccc1)CN(CC(=O)N[C@@H](CCCCN)CN(CC(=O)N[C@@H](Cc1ccccc1)CN(CC(=O)N[C@@H](CCCCN)CN(CC(=O)N[C@@H](Cc1ccccc1)CN(CC(=O)N[C@@H](CCCCN)CN(CC(=O)N[C@@H](Cc1ccccc1)CN(CC(N)=O)S(=O)(=O)Cc1ccccc1)S(=O)(=O)CCN)S(=O)(=O)Cc1ccccc1)S(=O)(=O)Cc1ccccc1)S(=O)(=O)Cc1ccccc1)S(=O)(=O)CCN)S(=O)(=O)Cc1ccccc1)S(=O)(=O)Cc1ccccc1 | 3 µg/mL (≈ 1.15 µM) | 2 µg/mL (≈ 0.769 µM) | 10 µg/mL (≈ 3.84 µM) | 15 µg/mL (≈ 5.76 µM) | 3 µg/mL (≈ 1.15 µM) | 120 µg/mL
NCCCC[C@H](N)CN(CC(=O)N[C@@H](Cc1ccccc1)CN(CC(=O)N[C@@H](Cc1ccccc1)CN(CC(=O)N[C@@H](Cc1ccccc1)CN(CC(=O)N[C@@H](CCCCN)CN(CC(N)=O)S(=O)(=O)CCN)S(=O)(=O)Cc1ccccc1)S(=O)(=O)CCN)S(=O)(=O)Cc1ccccc1)S(=O)(=O)CCN | > 50 µg/mL | 20 µg/mL (≈ 12.8 µM) | > 50 µg/mL | > 50 µg/mL | 25 µg/mL (≈ 16 µM) | > 250 µg/mL
CC(C)C[C@H](N)CN(CC(=O)N[C@@H](CC(C)C)CN(CC(=O)N[C@@H](CC(C)C)CN(CC(=O)N[C@@H](CCCCN)CN(CC(=O)N[C@@H](CC(C)C)CN(CC(=O)N[C@@H](CC(C)C)CN(CC(=O)N[C@@H](CC(C)C)CN(CC(=O)N[C@@H](CCCCN)CN(CC(N)=O)S(=O)(=O)CCN)S(=O)(=O)CC(C)C)S(=O)(=O)CCN)S(=O)(=O)CC(C)C)S(=O)(=O)CCN)S(=O)(=O)CC(C)C)S(=O)(=O)CCN)S(=O)(=O)CC(C)C | > 50 µg/mL | 12 µg/mL (≈ 5.44 µM) | > 50 µg/mL | 50 µg/mL (≈ 22.7 µM) | 12 µg/mL (≈ 5.44 µM) | > 250 µg/mL
NCCCC[C@@H](CN(CC(N)=O)S(=O)(=O)CCN)NC(=O)CN(C[C@@H](N)Cc1ccccc1)S(=O)(=O)Cc1ccccc1 | > 50 µg/mL | > 50 µg/mL | > 50 µg/mL | > 50 µg/mL | > 50 µg/mL | –
CC(=O)N[C@@H](CCCCN)CN(CC(=O)N[C@@H](Cc1ccccc1)CN(CC(=O)N[C@@H](CCCCN)CN(CC(=O)N[C@@H](Cc1ccccc1)CN(CC(=O)N[C@@H](CCCCN)CN(CC(=O)N[C@@H](Cc1ccccc1)CN(CC(=O)N[C@@H](CCCCN)CN(CC(=O)N[C@@H](Cc1ccccc1)CN(CC(N)=O)S(=O)(=O)Cc1ccccc1)S(=O)(=O)CCN)S(=O)(=O)Cc1ccccc1)S(=O)(=O)Cc1ccccc1)S(=O)(=O)Cc1ccccc1)S(=O)(=O)CCN)S(=O)(=O)Cc1ccccc1)S(=O)(=O)Cc1ccccc1 | 5 µg/mL (≈ 1.89 µM) | 2 µg/mL (≈ 0.756 µM) | 10 µg/mL (≈ 3.78 µM) | 20 µg/mL (≈ 7.56 µM) | 3 µg/mL (≈ 1.13 µM) | 80 µg/mL
NCCCC[C@@H](CN(CC(N)=O)S(=O)(=O)CCN)NC(=O)CN(C[C@H](Cc1ccccc1)NC(=O)CN(C[C@H](Cc1ccccc1)NC(=O)CN(C[C@H](Cc1ccccc1)NC(=O)CN(C[C@H](CCCCN)NC(=O)CN(C[C@H](Cc1ccccc1)NC(=O)CN(C[C@@H](N)Cc1ccccc1)S(=O)(=O)CCN)S(=O)(=O)Cc1ccccc1)S(=O)(=O)CCN)S(=O)(=O)Cc1ccccc1)S(=O)(=O)CCN)S(=O)(=O)Cc1ccccc1 | 3 µg/mL (≈ 1.36 µM) | 3 µg/mL (≈ 1.36 µM) | > 50 µg/mL | 12 µg/mL (≈ 5.45 µM) | 12 µg/mL (≈ 5.45 µM) | > 250 µg/mL
CC(=O)N[C@@H](Cc1ccccc1)CN(CC(=O)N[C@@H](Cc1ccccc1)CN(CC(=O)N[C@@H](Cc1ccccc1)CN(CC(=O)N[C@@H](Cc1ccccc1)CN(CC(=O)N[C@@H](Cc1ccccc1)CN(CC(=O)N[C@@H](Cc1ccccc1)CN(CC(=O)N[C@@H](Cc1ccccc1)CN(CC(=O)N[C@@H](Cc1ccccc1)CN(CC(N)=O)S(=O)(=O)CCN)S(=O)(=O)CCN)S(=O)(=O)CCN)S(=O)(=O)CCN)S(=O)(=O)CCN)S(=O)(=O)CCN)S(=O)(=O)CCN)S(=O)(=O)CCN | 25 µg/mL (≈ 10.3 µM) | 6 µg/mL (≈ 2.46 µM) | 50 µg/mL (≈ 20.5 µM) | > 50 µg/mL | > 50 µg/mL | > 250 µg/mL
CC(=O)N[C@@H](CC(C)C)CN(CC(=O)N[C@@H](CC(C)C)CN(CC(=O)N[C@@H](CC(C)C)CN(CC(=O)N[C@@H](CC(C)C)CN(CC(=O)N[C@@H](CC(C)C)CN(CC(=O)N[C@@H](CC(C)C)CN(CC(=O)N[C@@H](CC(C)C)CN(CC(=O)N[C@@H](CC(C)C)CN(CC(N)=O)S(=O)(=O)CCN)S(=O)(=O)CCN)S(=O)(=O)CCN)S(=O)(=O)CCN)S(=O)(=O)CCN)S(=O)(=O)CCN)S(=O)(=O)CCN)S(=O)(=O)CCN | > 50 µg/mL | > 50 µg/mL | > 50 µg/mL | > 50 µg/mL | > 50 µg/mL | –
CC[C@H](C)[C@H](NC(=O)CN)C(=O)NCC(=O)N[C@@H](CCCCN)C(=O)N[C@@H](Cc1ccccc1)C(=O)N[C@@H](CC(C)C)C(=O)N[C@@H](CCCCN)C(=O)N[C@@H](CCCCN)C(=O)N[C@@H](C)C(=O)N[C@@H](CCCCN)C(=O)N[C@@H](CCCCN)C(=O)N[C@@H](Cc1ccccc1)C(=O)NCC(=O)N[C@@H](CCCCN)C(=O)N[C@@H](C)C(=O)N[C@@H](Cc1ccccc1)C(=O)N[C@H](C(=O)N[C@@H](CCCCN)C(=O)N[C@H](C(=O)N[C@@H](CC(C)C)C(=O)N[C@@H](CCCCN)C(=O)N[C@@H](CCCCN)C(N)=O)[C@@H](C)CC)C(C)C [PEXIGANAN] (H-GIGKFLKKAKKFGKAFVKILKK-NH2) | 16 µg/mL (≈ 6.46 µM) | 8 µg/mL (≈ 3.23 µM) | 32 µg/mL (≈ 12.9 µM) | 16 µg/mL (≈ 6.46 µM) | 8 µg/mL (≈ 3.23 µM) | –
CC(=O)N[C@@H](CCCCN)CN(CC(=O)N[C@@H](Cc1ccccc1)CN(CC(=O)N[C@@H](CCCCN)CN(CC(=O)N[C@@H](Cc1ccccc1)CN(CC(=O)N[C@@H](CCCCN)CN(CC(=O)N[C@@H](Cc1ccccc1)CN(CC(=O)N[C@@H](CCCCN)CN(CC(=O)N[C@@H](Cc1ccccc1)CN(CC(N)=O)S(=O)(=O)Cc1ccccc1)S(=O)(=O)CCN)S(=O)(=O)Cc1ccccc1)S(=O)(=O)CCN)S(=O)(=O)Cc1ccccc1)S(=O)(=O)CCN)S(=O)(=O)Cc1ccccc1)S(=O)(=O)CCN | 12 µg/mL (≈ 4.71 µM) | 4 µg/mL (≈ 1.57 µM) | 6 µg/mL (≈ 2.35 µM) | > 50 µg/mL | 6 µg/mL (≈ 2.35 µM) | 150 µg/mL
NCCCC[C@@H](CN(CC(N)=O)S(=O)(=O)CCN)NC(=O)CN(C[C@H](Cc1ccccc1)NC(=O)CN(C[C@H](Cc1ccccc1)NC(=O)CN(C[C@@H](N)Cc1ccccc1)S(=O)(=O)Cc1ccccc1)S(=O)(=O)CCN)S(=O)(=O)Cc1ccccc1 | > 50 µg/mL | 20 µg/mL (≈ 15.6 µM) | > 50 µg/mL | > 50 µg/mL | 25 µg/mL (≈ 19.5 µM) | > 250 µg/mL
CC(=O)N[C@@H](CC(C)C)CN(CC(=O)N[C@@H](CC(C)C)CN(CC(=O)N[C@@H](CC(C)C)CN(CC(=O)N[C@@H](CCCCN)CN(CC(=O)N[C@@H](CC(C)C)CN(CC(=O)N[C@@H](CC(C)C)CN(CC(=O)N[C@@H](CC(C)C)CN(CC(=O)N[C@@H](CCCCN)CN(CC(N)=O)S(=O)(=O)CCN)S(=O)(=O)CC(C)C)S(=O)(=O)CCN)S(=O)(=O)CC(C)C)S(=O)(=O)CCN)S(=O)(=O)CC(C)C)S(=O)(=O)CCN)S(=O)(=O)CC(C)C | > 50 µg/mL | 12 µg/mL (≈ 5.34 µM) | > 50 µg/mL | 50 µg/mL (≈ 22.2 µM) | 25 µg/mL (≈ 11.1 µM) | > 250 µg/mL
NCCCC[C@@H](CN(CC(N)=O)S(=O)(=O)CCN)NC(=O)CN(C[C@H](Cc1ccccc1)NC(=O)CN(C[C@H](Cc1ccccc1)NC(=O)CN(C[C@H](Cc1ccccc1)NC(=O)CN(C[C@H](CCCCN)NC(=O)CN(C[C@@H](N)Cc1ccccc1)S(=O)(=O)Cc1ccccc1)S(=O)(=O)CCN)S(=O)(=O)Cc1ccccc1)S(=O)(=O)CCN)S(=O)(=O)Cc1ccccc1 | 6 µg/mL (≈ 3.15 µM) | 3 µg/mL (≈ 1.58 µM) | > 50 µg/mL | 25 µg/mL (≈ 13.1 µM) | 12 µg/mL (≈ 6.3 µM) | > 250 µg/mL
CC(=O)N[C@@H](CCCCN)CN(CC(=O)N[C@@H](CCCCN)CN(CC(=O)N[C@@H](CCCCN)CN(CC(=O)N[C@@H](CCCCN)CN(CC(=O)N[C@@H](CCCCN)CN(CC(=O)N[C@@H](CCCCN)CN(CC(=O)N[C@@H](CCCCN)CN(CC(=O)N[C@@H](CCCCN)CN(CC(N)=O)S(=O)(=O)Cc1ccccc1)S(=O)(=O)Cc1ccccc1)S(=O)(=O)Cc1ccccc1)S(=O)(=O)Cc1ccccc1)S(=O)(=O)Cc1ccccc1)S(=O)(=O)Cc1ccccc1)S(=O)(=O)Cc1ccccc1)S(=O)(=O)Cc1ccccc1 | > 50 µg/mL | > 50 µg/mL | > 50 µg/mL | > 50 µg/mL | > 50 µg/mL | –
